# Assay results: ChEMBL document CHEMBL4152388, “Structure-Activity Relationships in Metal-Binding Pharmacophores for Influenza Endonuclease” (J Med Chem, 2018)
# Active and inactive are the calls of the source. The calls are words filed in the database; no cut-off is given here.
# Legend:
# [1] = test system: Influenza A virus (A/California/04/2009(H1N1)); assay: Inhibition of Influenza A (A/California/04/2009) (H1N1) clinical isolate N-terminal truncated PA endonuclease at 500 nM using 5'-FAM/3-TAMRA quencer labeled 17-mer ssDNA-oligo as substrate measured over 45 mins by FRET assay relative to control
# [2] = test system: Bacteria; assay: Inhibition of bacterial NDM1 at 200 uM using chromacef as substrate preincubated for 10 mins followed by substrate addition
# How it was run: (§1)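 Single-concentration cross-inhibition screen, final inhibitor 200 μM, percent inhibition relative to positive and negative controls; run per literature protocols (Arg1, MetAP1 Mn2+ isoform, NDM-1).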
# [3] = biological target: T1, Arginase-1 (Homo sapiens) (UniProt P05089); assay: Inhibition of full length human arginase 1 expressed in Escherichia coli BL21(DE3) at 200 uM using unlabeled L-arginine/L-[guanidino-14C]arginine as substrate after 5 mins by liquid scintillation counting method relative to control; how it was run: as §1
# T1 sequence (whole entry): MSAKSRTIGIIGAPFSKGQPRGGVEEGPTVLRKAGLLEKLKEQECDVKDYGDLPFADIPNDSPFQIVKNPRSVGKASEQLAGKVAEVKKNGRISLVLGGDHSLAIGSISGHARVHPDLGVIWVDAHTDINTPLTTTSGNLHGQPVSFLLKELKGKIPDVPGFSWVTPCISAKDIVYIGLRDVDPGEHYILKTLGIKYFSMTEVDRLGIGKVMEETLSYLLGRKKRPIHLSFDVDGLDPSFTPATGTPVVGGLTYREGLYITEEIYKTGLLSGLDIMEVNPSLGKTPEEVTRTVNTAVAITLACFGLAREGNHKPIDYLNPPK
# [4] = biological target: Human immunodeficiency virus type 1 integrase (Human immunodeficiency virus 1) (UniProt Q7ZJM1); assay: Inhibition of recombinant HIV1 integrase 3'-processing activity at 200 uM using 5'-end [32P]-labeled oligonucleotide substrate after 60 mins by densitometric analysis relative to control
# Sequence of Human immunodeficiency virus type 1 integrase (Human immunodeficiency virus 1) (Q7ZJM1 as listed by the source): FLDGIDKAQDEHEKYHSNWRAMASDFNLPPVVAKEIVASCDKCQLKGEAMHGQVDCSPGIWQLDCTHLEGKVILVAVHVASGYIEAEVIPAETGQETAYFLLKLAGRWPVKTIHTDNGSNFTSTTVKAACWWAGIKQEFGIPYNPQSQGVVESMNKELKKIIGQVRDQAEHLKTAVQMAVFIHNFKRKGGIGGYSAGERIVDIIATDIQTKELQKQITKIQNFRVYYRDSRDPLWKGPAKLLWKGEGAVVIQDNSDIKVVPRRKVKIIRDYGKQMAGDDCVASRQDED
# [5] = biological target: Carbonic anhydrase 2 (Homo sapiens) (UniProt P00918); assay: Inhibition of human carbonic anhydrase 2 at 200 uM using p-nitrophenyl acetate as substrate preincubated for 15 mins followed by substrate addition and measured every 1 min for 20 mins
# How it was run: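 Single-point screen at 200 μM, percent inhibition relative to positive and negative controls, following literature protocols.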
# [6] = biological target: Lactoylglutathione lyase (Homo sapiens) (UniProt Q04760); assay: Inhibition of human glyoxalase 1 at 200 uM relative to control
# Sequence of Lactoylglutathione lyase (Homo sapiens) (Q04760 2-184 limits assumed): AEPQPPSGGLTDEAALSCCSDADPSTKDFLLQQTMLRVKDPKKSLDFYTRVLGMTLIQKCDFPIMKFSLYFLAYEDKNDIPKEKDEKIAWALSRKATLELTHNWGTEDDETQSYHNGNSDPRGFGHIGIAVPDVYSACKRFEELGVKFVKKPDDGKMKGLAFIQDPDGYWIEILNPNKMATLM
# [7] = biological target: 72 kDa type IV collagenase (Homo sapiens) (UniProt P08253); assay: Inhibition of recombinant human MMP2 at 200 uM using Mca-Pro-Leu-Gly-Leu-Dpa-Ala-Arg-NH2.AcOH as substrate preincubated for 30 mins followed by substrate addition and measured every min for 20 mins by fluorescence assay
# Sequence of 72 kDa type IV collagenase (Homo sapiens) (P08253 110-660 limits assumed): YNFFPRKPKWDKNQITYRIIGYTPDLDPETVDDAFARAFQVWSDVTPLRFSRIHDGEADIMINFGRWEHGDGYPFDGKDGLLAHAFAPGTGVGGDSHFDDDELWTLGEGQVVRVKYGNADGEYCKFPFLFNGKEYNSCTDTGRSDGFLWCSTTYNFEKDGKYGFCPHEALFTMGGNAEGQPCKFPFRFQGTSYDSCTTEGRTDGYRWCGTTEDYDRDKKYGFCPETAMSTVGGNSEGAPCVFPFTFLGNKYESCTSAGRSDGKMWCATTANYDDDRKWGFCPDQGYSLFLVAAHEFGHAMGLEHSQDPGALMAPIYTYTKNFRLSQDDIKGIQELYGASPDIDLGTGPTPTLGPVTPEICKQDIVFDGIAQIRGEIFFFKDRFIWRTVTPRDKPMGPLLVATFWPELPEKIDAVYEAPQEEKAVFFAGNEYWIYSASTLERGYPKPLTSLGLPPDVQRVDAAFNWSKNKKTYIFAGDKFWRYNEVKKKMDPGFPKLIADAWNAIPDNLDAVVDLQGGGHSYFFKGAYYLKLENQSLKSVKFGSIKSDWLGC
# [8] = biological target: T2, Protein deacetylase HDAC6 (Homo sapiens) (UniProt Q9UBN7); assay: Inhibition of N-terminal GST-tagged recombinant full length human HDAC6 expressed in baculovirus infected Sf9 insect cells at 200 uM using HDAC substrate 3 after 30 mins by fluorescence assay relative to control
# T2 sequence (whole entry): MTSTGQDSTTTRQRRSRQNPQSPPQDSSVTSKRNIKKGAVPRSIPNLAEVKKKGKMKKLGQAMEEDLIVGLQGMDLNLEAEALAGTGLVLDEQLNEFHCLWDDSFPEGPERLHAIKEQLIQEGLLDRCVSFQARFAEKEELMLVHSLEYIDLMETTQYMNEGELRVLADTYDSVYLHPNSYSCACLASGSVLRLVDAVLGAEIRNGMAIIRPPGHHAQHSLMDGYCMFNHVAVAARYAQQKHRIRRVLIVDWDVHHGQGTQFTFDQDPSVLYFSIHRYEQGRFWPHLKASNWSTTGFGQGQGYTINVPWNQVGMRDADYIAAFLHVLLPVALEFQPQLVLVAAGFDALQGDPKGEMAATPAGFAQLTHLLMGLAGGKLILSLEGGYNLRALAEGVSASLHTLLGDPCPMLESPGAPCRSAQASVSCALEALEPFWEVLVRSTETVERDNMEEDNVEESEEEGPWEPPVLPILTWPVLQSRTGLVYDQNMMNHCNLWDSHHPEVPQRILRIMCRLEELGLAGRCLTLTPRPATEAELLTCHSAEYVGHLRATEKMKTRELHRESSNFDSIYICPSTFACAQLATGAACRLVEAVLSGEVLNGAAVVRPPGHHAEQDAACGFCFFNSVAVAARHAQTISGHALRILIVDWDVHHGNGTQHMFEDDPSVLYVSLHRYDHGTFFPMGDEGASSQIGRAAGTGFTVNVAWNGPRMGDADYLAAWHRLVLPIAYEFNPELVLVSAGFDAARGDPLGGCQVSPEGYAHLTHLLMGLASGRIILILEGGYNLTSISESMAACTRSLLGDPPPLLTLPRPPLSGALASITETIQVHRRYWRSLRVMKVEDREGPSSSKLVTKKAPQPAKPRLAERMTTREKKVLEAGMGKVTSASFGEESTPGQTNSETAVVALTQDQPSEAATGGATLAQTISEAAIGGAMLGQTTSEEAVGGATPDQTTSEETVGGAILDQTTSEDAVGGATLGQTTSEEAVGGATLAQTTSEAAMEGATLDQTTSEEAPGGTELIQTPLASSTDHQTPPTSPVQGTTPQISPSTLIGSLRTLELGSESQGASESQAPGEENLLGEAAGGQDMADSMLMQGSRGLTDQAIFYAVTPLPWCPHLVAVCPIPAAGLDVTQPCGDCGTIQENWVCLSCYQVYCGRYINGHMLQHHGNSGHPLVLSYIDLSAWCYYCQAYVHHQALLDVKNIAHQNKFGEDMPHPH
# [9] = biological target: Human immunodeficiency virus type 1 integrase (Human immunodeficiency virus 1) (UniProt Q7ZJM1); assay: Inhibition of recombinant HIV1 integrase strand transfer activity at 200 uM using 5'-end [32P]-labeled oligonucleotide substrate after 60 mins by densitometric analysis relative to control
# [10] = test system: Influenza A virus (A/California/04/2009(H1N1)); assay: Inhibition of Influenza A (A/California/04/2009) (H1N1) clinical isolate N-terminal truncated PA endonuclease at 500 nM using 5'-FAM/3-TAMRA quencer labeled 17-mer ssDNA-oligo as substrate measured over 45 mins in presence of up to 25 mM metal ions by FRET assay relative to control
# [11] = Inhibition of Influenza A (A/California/04/2009) (H1N1) clinical isolate N-terminal truncated PA endonuclease using 5'-FAM/3-TAMRA quencer labeled 17-mer ssDNA-oligo as substrate measured over 45 mins by FRET assay; parameters: species or system Influenza A virus (A/California/04/2009(H1N1))
# How it was run: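 Cleavage of a 5'-FAM/3'-TAMRA 17-mer ssDNA substrate (200 nM) by influenza PA endonuclease (4 nM) in 20 mM Tris, 150 mM NaCl, 2 mM MnCl2, 10 mM β-mercaptoethanol, 0.2% Triton-X100, pH 8.0.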
Structure (SMILES),inhibition [1] [%],inhibition [2] [%],inhibition [3] [%],other results
Nc1cccc(C(=O)O)c1O,0,7,11,
O=C(O)c1occc(=O)c1O,94,4,1,
O=c1cc[nH]c(-c2nnn[nH]2)c1O,96,99,7,
O=C(O)c1ccc2cccc(O)c2[n+]1[O-],5,87,16,
Cc1occ(O)c(=O)c1C(=O)O,21,15,5,
O=C1c2c(O)cccc2Cc2cccc(O)c21,18,6,41,
Cc1cc(C(=O)O)c(O)c(=O)[nH]1,44,9,8,
Cc1nc(-c2[nH]ccc(=O)c2O)no1,30,3,6,
O=C(O)c1ccc2cccnc2c1O,67,10,22,
Cc1cc(O)c(=O)c(O)cc1C(=O)O,98,61,32,
Cc1cc(=S)c(O)c(C(=O)O)o1,46,84,9,
Cc1cc(=O)c(O)c(C(=O)O)o1,96,12 to 13,8,inhibition [4]: inactive; inhibition [5]: inactive; inhibition [6]: 11%; inhibition [7]: 11%; inhibition [8]: inactive; inhibition [9]: 37%; inhibition [10]: Active
CNC(=O)c1oc(C)cc(=O)c1O,22,6,8,
Cc1cc(=O)c(O)c(C(=O)O)n1O,81,22,12,
Cc1nc(C(=O)O)c(O)c(=O)[nH]1,28,3,0,
Cc1cc(=O)c(O)c(C(N)=O)o1,30,8,5,
Cc1cc(=O)c(O)c(-c2ncco2)o1,88,8,0,
Cc1cc(=O)c(O)c(C(=O)O)n1C,21,1,2,
Oc1cccc(O)c1O [PYROGALLOL],21,63,49,IC50 [11]: 1700 nM; pIC50 [11]: 5.8
O=C(O)c1cccc(O)c1O,15,15,82,
O=C(O)c1cccc(C(=O)O)n1 [DIPICOLINIC ACID],,,,IC50 [11]: > 500000 nM; pIC50 [11]: < 3.3
Cc1cc(=O)c(O)c(C(=O)O)[nH]1,97,6,24,inhibition [10]: Active
O=c1c(O)ccccc1O,95,92,92,
O=C(O)c1cccc(=O)n1O,9,25,2,
N/C(=N\O)c1[nH]ccc(=O)c1O,15,43,83,
CNC(=O)c1cc(C)[nH]c(=O)c1O,7,8,5,
